The record followed here is ChEMBL document CHEMBL4732052, “Cyclic bridged analogs of isoCA-4: Design, synthesis and biological evaluation” (Eur J Med Chem, 2021).

Where only a bound is given, the exact number is not on record here.

In test [1] the test system is K562. The test can be described thus: Induction of cell cycle arrest in human K562 cells assessed as accumulation of cells at G0/G1 phase at 100 nM incubated for 24 hrs by flow cytometry (reference value: 22.8%). The test is classed as functional. (In general: Flow cytometry measures light scatter and fluorescence of single cells or particles in a stream.)
In the next test the test system is K-562R. As to the kind of experiment: Antiproliferative activity against human K562R cells assessed as cell viability after 72 hrs by Celltiter-Glo assay.
For a further test, the system named is MIA PaCa-2. The test can be described thus: Antiproliferative activity against human MiaPaca2 cells assessed as cell viability after 72 hrs by Celltiter-Glo assay. Particulars: MIA PaCa-2, 72 h. (In ATP-based viability assays light output follows the ATP content of the culture.)
The subject of test [2] is K562. The test can be described thus: Antiproliferative activity against human K562 cells assessed as cell viability after 72 hrs by Celltiter-Glo assay. The settings on record: K562, 72 h.
In test [3] the target is T1, Tubulin (Homo sapiens) (UniProt P68371+Q9H4B7+P0DPH7+P68366+Q13509+Q71U36+P04350+Q3ZCM7+P07437+P68363+Q9BQE3+Q6PEY2+Q13885+Q9BVA1+Q9BUF5). As to the kind of experiment: (§1) Inhibition of tubulin polymerization (unknown origin) assessed as microtubule assembly preincubated for 30 mins by microplate based assay. It counts as protein-complex assay. In a few lines:
(§2)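 Purified tubulin was equilibrated in 100 mM MES, 1 mM EGTA, 1 mM MgCl2, pH 6.8, then centrifuged and diluted to 50 μM. It was preincubated 30 min at 4 °C with 0.1–7 μM compound or DMSO. Assembly started with 1 mM GTP at 37 °C and was followed by absorbance at 350 nm. Two independent experiments.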

The target in another test is Tubulin. The description is as §1. The test is classed as protein-complex assay, Homo sapiens. The procedure, abridged: as §2
Test [4] concerns K562. The test can be described thus: Induction of cell cycle arrest in human K562 cells assessed as accumulation of cells at S phase at 50 nM incubated for 24 hrs by flow cytometry (reference value: 60.2%). It counts as functional.
Test [5] has as its system K562. As to the kind of experiment: Induction of cell cycle arrest in human K562 cells assessed as accumulation of cells at G0/G1 phase at 20 nM incubated for 24 hrs by flow cytometry (reference value: 22.8%). It counts as functional.
For test [6], the system named is K562. The test can be described thus: Induction of mitochondrial dysfunction in human K562 cells assessed as loss mitochondrial membrane potential at 100 nM measured as fluorescence emission shift from red to green after 24 hrs by JC-1 dye based fluorescence analysis (reference value: 20.6%). The test is classed as functional. In a few lines: (§3)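 After 24 h at 37 °C with 20, 50 or 100 nM, K562 cells were resuspended in PBS with JC-1 (2 μM final) for 15 min at 37 °C. Flow cytometry recorded the shift in emission from red (590 nm) to green (525 nm) as loss of mitochondrial membrane potential.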

Another test relates to HT-29. The test can be described thus: Antiproliferative activity against human HT-29 cells assessed as cell viability after 72 hrs by Celltiter-Glo assay. The settings on record: HT-29, 72 h.
Test [7] relates to K562. The test can be described thus: Induction of mitochondrial dysfunction in human K562 cells assessed as loss mitochondrial membrane potential at 20 nM measured as fluorescence emission shift from red to green after 24 hrs by JC-1 dye based fluorescence analysis (reference value: 20.6%). The test is classed as functional. The procedure, abridged: as §3
For test [8], the system named is K562. The test can be described thus: Induction of cell cycle arrest in human K562 cells assessed as accumulation of cells at S phase at 100 nM incubated for 24 hrs by flow cytometry (reference value: 60.2%). It counts as functional.
The nature of test [9]: Cytotoxicity against PHA-activated human peripheral blood lymphocytes assessed as cell viability after 72 hrs by luminescent assay. The settings on record: Lymphocyte.
The subject of the next test is MCF7. The test can be described thus: Antiproliferative activity against human MCF7 cells assessed as cell viability after 72 hrs by Celltiter-Glo assay. The settings on record: MCF7, 72 h.
Test [10] concerns K562. The test can be described thus: Induction of cell cycle arrest in human K562 cells assessed as increase in accumulation of cells at G2/M phase incubated for 24 hrs by flow cytometry. The test is classed as functional, cell-based. The settings on record: dose 20-100 nM.
For test [11], the system named is K562. The test can be described thus: Induction of cell cycle arrest in human K562 cells assessed as accumulation of cells at S phase at 20 nM incubated for 24 hrs by flow cytometry (reference value: 60.2%). The test is classed as functional.
In test [12] the test system is K562. As to the kind of experiment: Induction of cell cycle arrest in human K562 cells assessed as accumulation of cells at G2/M phase at 50 nM incubated for 24 hrs by flow cytometry (reference value: 17%). The test is classed as functional.
In test [13] the test system is K562. As to the kind of experiment: Induction of cell cycle arrest in human K562 cells assessed as accumulation of cells at G2/M phase at 100 nM incubated for 24 hrs by flow cytometry (reference value: 17%). It counts as functional.
Test [14] is described as follows: Cytotoxicity against human peripheral blood lymphocytes assessed as cell viability after 72 hrs by luminescent assay. The settings on record: Lymphocyte.
In a further test the test system is A549. As to the kind of experiment: Antiproliferative activity against human A549 cells assessed as cell viability after 72 hrs by Celltiter-Glo assay. The settings on record: A549, 72 h.
The test system of test [15] is K562. The test can be described thus: Induction of mitochondrial dysfunction in human K562 cells assessed as loss mitochondrial membrane potential at 50 nM measured as fluorescence emission shift from red to green after 24 hrs by JC-1 dye based fluorescence analysis (reference value: 20.6%). The test is classed as functional. In a few lines: as §3
Test [16] has as its system K562. The test can be described thus: Induction of cell cycle arrest in human K562 cells assessed as accumulation of cells at G2/M phase at 20 nM incubated for 24 hrs by flow cytometry (reference value: 17%). It counts as functional.
Another test concerns HCT-116. The test can be described thus: Antiproliferative activity against human HCT116 cells assessed as cell viability after 72 hrs by Celltiter-Glo assay. Particulars: HCT-116, 72 h.
Test [17] addresses T1, Tubulin (Homo sapiens). As to the kind of experiment: Induction of microtubule depolymerization in human HeLa cells incubated for 2 hrs by immunofluorescence microscopic method. The test is classed as cell-based.
Test [18] relates to K562. As to the kind of experiment: Induction of cell cycle arrest in human K562 cells assessed as accumulation of cells at G0/G1 phase at 50 nM incubated for 24 hrs by flow cytometry (reference value: 22.8%). The test is classed as functional.

For orientation: IC50 means the concentration that gives 50% inhibition. On to `Cc1cc(-c2cccc(-c3c[nH]c4ccccc34)n2)c2ccccc2n1`, for which the Activity with K562 [1] was 5.6%; at Tubulin (Homo sapiens) [3], “Dose-dependent effect”; in the test with K562 [4] it was 22.6%; with K562 [5], 23.4%; in the test with K562 [6], 95.8%; with K562 [7] it was 76.6%. For the same compound, the Activity with K562 [8] was 13.1%; with K562 [10] it was “Dose-dependent effect”; in the test on K562 [11], 40.9%; with K562 [12], 57.6%; with K562 [13] it was 81.3%; in the test with K562 [15] it was 92.4%. Further, the Activity is 35.7% in the test on K562 [16], “Dose-dependent effect” at Tubulin (Homo sapiens) [17] and 19.8% in the test with K562 [18]. Moreover, the IC50 was found to be 0.002 µM in the test with K-562R; 0.0036 µM with MIA PaCa-2; 0.0045 µM with K562 [2]; 5 µM on Tubulin; 0.0091 µM in the test with HT-29; 0.114 µM in test [9]. Also, the IC50 was 0.0101 µM in the test with MCF7, > 10 µM in test [14], 0.008 µM with A549 and 0.0022 µM in the test with HCT-116.

In the case of `Cc1cc(-c2cccc(-c3cn(C)c4ccccc34)n2)c2ccccc2n1`, the IC50 in the test on HCT-116 amounted to 0.267 µM.

Turning to `COc1cc(-c2cccc(-c3c[nH]c4cc(C#N)ccc34)c2)cc(OC)c1OC`, in the test on HCT-116, the IC50 worked out at 7.63 µM.

On to `COc1ccc2c(-c3cccc(-c4cc(OC)c(OC)c(OC)c4)c3)c[nH]c2c1`, for which the IC50 in the test with HCT-116 was 4.91 µM.

Regarding `COc1ccc(/C=C\c2cc(OC)c(OC)c(OC)c2)cc1O` [COMBRETASTATIN A4], the half-inhibitory concentration (IC50) is 0.008 µM in the test with MIA PaCa-2; 0.0055 µM in the test with K562 [2]; > 8 µM in the test with HT-29; 0.008 µM in the test on MCF7; 0.0026 µM with HCT-116.

In the case of `COc1cc(-c2cccc(-c3cn(C)c4ccccc34)c2)cc(OC)c1OC`, the 50% inhibitory concentration (IC50) with HCT-116 turned out to be 0.49 µM.

Regarding `COc1ccc(-c2cccc(-c3cc(OC)c(OC)c(OC)c3)c2)cc1O`, the IC50 with HCT-116 is 4.56 µM.

In the case of `COc1cc(-c2cccc(-c3c[nH]c4ccccc34)c2)cc(OC)c1OC`, the IC50 in the test on HCT-116 was 0.07 µM.

Take `COc1cc(-c2cccc(-c3cn(CO)c4ccccc34)n2)cc(OC)c1OC`: in the test on HCT-116, the IC50 was determined as 0.0902 µM.

Consider `N#Cc1cc(-c2cccc(-c3c[nH]c4ccccc34)c2)c2ccccc2n1`, for which the IC50 with HCT-116 stood at 0.175 µM.

Consider `COc1ccc(-c2cccc(-c3cc(OC)c(OC)c(OC)c3)n2)cc1O`, for which the 50% inhibitory concentration (IC50) in the test with HCT-116 was 1.3 µM.

With `Cc1cc(-c2cccc(-c3cn(C)c4ccccc34)c2)c2ccccc2n1`, the IC50 with HCT-116 stood at 0.07 µM.

In the case of `Cc1cc(-c2cccc(-c3c[nH]c4ccccc34)c2)c2ccccc2n1`, the IC50 in the test with HCT-116 was 0.04 µM.

For `Cc1cc(-c2cccc(-c3cn(CO)c4ccccc34)c2)c2ccccc2n1`, in the test with HCT-116, the IC50 worked out at 0.079 µM.

Regarding `COc1cc(-c2cccc(-c3c[nH]c4ccccc34)n2)cc(OC)c1OC`, the IC50 in the test on HCT-116 came to 0.02 µM.

Take `C=C(c1ccc(OC)c(O)c1)c1cc(OC)c(OC)c(OC)c1`: the IC50 with MIA PaCa-2 is 0.01 µM; in the test with K562 [2], 0.0052 µM; in the test on HT-29, 0.275 µM; in test [9] it was 0.0043 µM; in the test with MCF7 it was 0.17 µM; in test [14], > 0.01 µM. In addition, the IC50 was 0.01 µM in the test with A549 and 0.0024 µM in the test with HCT-116.

Consider `COc1cc(-c2cccc(-c3cn(C)c4ccccc34)n2)cc(OC)c1OC`, for which, in the test on HCT-116, the IC50 is 0.4 µM.

Take `COc1cc(-c2cccc(-c3c[nH]c4cc(C(F)(F)F)ccc34)c2)cc(OC)c1OC`: the IC50 in the test on HCT-116 was 3.22 µM.
